INS promoter act = activators of insulin promoter-driven GFP, primary screen, imaging, TRM-6 cells, eGFP reporter, cell count; plate-scaled: unstimulated 0, stimulated control 100; activation, % at 2 µM; 130,000 compounds, 0.81% hits;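 active means activation at 2 µM above a set limit, confirmed on inspection of the cell images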;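 further: share of cells whose green reporter signal exceeds an intensity cutoff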
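Test system: human fetal islet-derived TRM-6 cells with tamoxifen-inducible insulin promoter–eGFP reporter; schedule: overnight tamoxifen, then two-day compound incubation at 37 °C; measured by: high-content imaging of fixed cells with Hoechst nuclear stain; evaluation: percent cells above green-intensity threshold, converted to percent activation versus plate controls; control set: stimulated and unstimulated wells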
* = called active by the depositor. Many of the other results were omitted from the sample, so hits are more common in it than they were.

SMILES | INS promoter act
OC(CN1CCN(c2ccccc2)CC1)Cn1c2ccccc2c2ccccc21 (configuration not stated) | -8
CCOc1ccccc1C(=O)Nc1ccccc1-c1ccccc1 | -3
COc1ccc([N+](=O)[O-])cc1NC(=O)CC(c1ccccc1)c1ccccc1 | 193
COc1ccc(S(=O)(=O)NCC(c2cccnc2)N2CCN(c3ccccc3OC)CC2)cc1C (configuration not stated) | 186*
Cc1nn(-c2ccccc2)c2c1C1(C(=O)N(C)c3ccccc31)C(C#N)=C(N)O2 (configuration not stated) | -18
CCCCNC(=O)CNC(=S)N(Cc1cc(OC)c(OC)c(OC)c1)C1CCCC1 | 4
COc1ccc(C(=O)Nc2c(C)csc2C(=O)O)cc1 | 5
CCCCn1c(=O)[nH]c(=O)c2c1nc(COC(=O)c1c(C)noc1C)n2CCC | 0
O=C(NC1CCCCC1)n1c(=O)oc2ccccc21 | -3
CCOC(=O)C1(Cc2ccc(Cl)cc2)CCN(C(=O)c2sc(C)nc2C)CC1 | -9
Cc1ccc(C)n1NC(=O)c1cccc(Cl)c1 | -4
COc1ccccc1NC(C)C(=O)Nc1ccc(C(C)=O)cc1 (configuration not stated) | 0
CNS(=O)(=O)c1ccc(Oc2ccc(S(=O)(=O)NC)cc2)cc1 | -71
CSc1ccc(OC2CCCCC2NS(=O)(=O)c2ccc(Cl)cc2)cc1 (configuration not stated) | -100
COCCn1c(SCC(=O)N2CCCC2)nnc1-c1ccoc1C | -9
COC(=O)c1ccc(NC(=O)COc2ccc(S(=O)(=O)NC(C)C)cc2)cc1 | 226
O=C1NC(=S)S/C1=C/c1ccc(N2CCOCC2)o1 | 141
O=C1/C(=C/c2ccco2)CCC1C1CCCC1 (configuration not stated) | -7
CC(C)NC(=O)COC(=O)c1cc(Br)ccc1Cl | -3
Cc1nc2scc(-c3ccc(Cl)cc3)c2c(=O)o1 | 3
Cc1ccccc1NC(=O)c1c(Cl)nc(C)c(Cl)c1C | 156
COc1ccc2nc(Cl)c(/C=N/Nc3ccccn3)cc2c1 | 8
O=C(O)/C=C/C(=O)NCCc1ccccc1 | 321*
CN(C)CCNC(=O)c1cccc(S(=O)(=O)Nc2ccccc2F)c1 | 6
Cc1cc(C(F)(F)F)nn1CC(=O)NCc1cccs1 | -7
SMILES | INS promoter act
COc1ccc(C2NC(=O)NC(C)=C2C(C)=O)cc1 (configuration not stated) | 129
COc1cc(NC(C(=O)Nc2cccc(C(C)=O)c2)c2ccccc2)cc(OC)c1OC (configuration not stated) | 3
CC(C)(C)C(=O)Nc1cc(C(F)(F)F)ccc1N1CCOCC1 | -14
COC(=O)C(Cc1cnc(Cl)s1)(C(=O)OC)c1ccc([N+](=O)[O-])cc1 | 536*
CC(=O)c1cn(CC(=O)Nc2ccc(C)cc2)c2ccccc12 | 7
O=C(COC(=O)c1ccc2ccccc2n1)c1ccccc1 | 0
C/C(CC(=O)Nc1ccc(OCc2ccccc2)cc1)=N\NC(=O)C(=O)Nc1ccc(C)c(Cl)c1 | 8
CN(C)CCCNC(=S)NCCNc1nc2cc3c(cc2cc1C#N)OCO3 | -8
C/C(=N\NS(=O)(=O)c1ccc(Cl)cc1)c1ccc(O)cc1 | 3
CCc1ccc(-c2cn(C3CCCCC3)c(=S)[nH]2)cc1 | 0
Cc1cccc(OCCCC(=O)NC(C)c2ccccc2)c1 (configuration not stated) | 85*
C=CCn1cc(C(=O)OC)c(=O)c2cc(S(=O)(=O)N3CCC(C)CC3)ccc21 | 0
COc1ccc(N(C(=O)c2ccco2)S(=O)(=O)c2ccc(F)cc2)cc1 | 456*
CCOC(=O)C1(Cc2ccccc2)CCN(Cc2ccon2)CC1 | 7
COc1cc(NC(=O)COC(=O)/C=C/c2c(C)nn(-c3ccc(F)cc3)c2Cl)cc(OC)c1 | -7
CCOC(=O)/C(C#N)=C/c1cccc(F)c1 | 7
Cc1cc(C)cc(OCC(=O)Nc2ccc3c(c2)C(=O)c2ccccc2C3=O)c1 | 7
Nn1c(SCC(=O)N2CCN(S(=O)(=O)c3ccccc3)CC2)nnc1-c1cccs1 | 9
COc1ccc(N2C(=O)CC(N3CCOCC3)C2=O)cc1 (configuration not stated) | 0
O=c1oc2cc(O)ccc2cc1-c1nc2c(s1)CCc1ccccc1-2 | 733*
COc1ccc(CCn2c(-c3ccco3)nc3nc4ccccc4nc32)cc1 | 179*
CCN(CC)CCCN1C(=O)C(=O)/C(=C(/O)c2ccc3c(c2)OCCO3)C1c1ccco1 (configuration not stated) | -6
Cc1ccnc(NC(=S)NC(=O)c2cccs2)c1 | 7
O=C(N/N=C/c1ccc([N+](=O)[O-])o1)C1CC1 | -6
CC(C)CCN1CCNC(=O)C1CC(=O)Nc1ccc(F)cc1 (configuration not stated) | 186*
Cc1cc(NC(=O)CCC(=O)N(Cc2cccs2)C(C(=O)NC2CCCC2)c2cccnc2)no1 (configuration not stated) | -3
Cc1snc(S(=O)(=O)/C(C#N)=N/Nc2ccc(C(F)(F)F)cc2)c1C#N | -71
CC(C)Cc1nnc(NC(=O)CS(=O)(=O)Cc2ccccc2)s1 | 6
CC(C)(C)c1ccc(Cn2nc(CC(=O)O)c3ccccc3c2=O)cc1 | 272*
COC(=O)C(C(=O)NCC1CCCO1)C1CCCCCC1 (configuration not stated) | -8

Source: PubChem BioAssay
